Shown are actives, neighbours in structure and some others; about 2.2% of the full set was active somewhere.
PolyA inh – blocks polyadenylation in yeast reporter cells | S. cerevisiae SKY197-pL101 polyadenylation reporter, beta-gal luminescence; efflux-impaired pdr1/pdr3 knockout yeast; score 100 = 6 SD above DMSO | activity score, % at 12 µM | 300,000 tested, 0.02% active;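 active means lowest replicate activity score at least 50, where 100 means six control SD above control mean; inconclusive means lowest score under 50 but half or more replicates reach 50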;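 further: yeast exposed to compound for 9 h at 30 °C; higher score means more reporter readthrough which indicates perturbed polyadenylation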
HDAC3 inhib – human HDAC3 inhibition. O15379. recombinant HDAC3, fluorogenic peptide/trypsin coupled, fluorescence. inhibition, % at 8.3 µM. 320,000 tested, 0.15% active; in the data active means inhibition above about 26%, passing the limit was not always enough; inconclusive means no clear call, values can overlap the other calls
Target sequence (O15379 whole entry, looked up): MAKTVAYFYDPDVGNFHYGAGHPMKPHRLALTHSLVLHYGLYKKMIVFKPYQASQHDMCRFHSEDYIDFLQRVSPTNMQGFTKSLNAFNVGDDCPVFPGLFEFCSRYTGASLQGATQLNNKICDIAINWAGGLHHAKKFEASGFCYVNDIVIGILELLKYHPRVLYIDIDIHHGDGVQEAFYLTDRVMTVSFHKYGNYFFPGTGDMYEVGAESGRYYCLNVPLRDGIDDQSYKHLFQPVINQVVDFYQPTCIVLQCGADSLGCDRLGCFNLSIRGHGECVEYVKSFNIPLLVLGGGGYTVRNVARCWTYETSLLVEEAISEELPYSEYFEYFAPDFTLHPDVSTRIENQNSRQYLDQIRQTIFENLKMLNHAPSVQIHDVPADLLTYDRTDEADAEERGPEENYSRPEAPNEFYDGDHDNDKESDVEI
AI-2 QS modul – modulators of Vibrio harveyi AI-2 quorum sensing system; Vibrio harveyi JMH597 AI-2 luminescence/OD600 ratio, 9 h; hits give low values; strain lacks LuxN and CqsS sensors; 0 = neutral-control median; activity change, % at 7.5 µM; 300,000 tested, 0.4% active; AID 2094; in the data active means activity change below about -75%, passing the limit was not always enough; inconclusive means no clear call, values can overlap the other calls;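 further: luminescence divided by OD600 gain over 9 h not by final OD600 alone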
T cruzi inh – blocks replication of Trypanosoma cruzi. 300,000 tested, 1.4% active. T. cruzi beta-gal in NIH3T3, luminescence, 90 h. inhibition, % (concentration not given with the values);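 active means mean inhibition across valid replicates above about 55%, limit read from the data; inconclusive means mean below that limit but half or more replicates reach it; inactive means mean below it, under half of replicates reach it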;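 further: signal also drops with host cell toxicity which is not excluded here; 0% = plate median of DMSO wells and 100% = zero luminescence signal; higher percent means less beta-gal luminescence so fewer parasites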
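compound dosing = single 50 nL compound addition per well in DMSO | material = NIH/3T3 host cells with β-galactosidase reporter T. cruzi | input = 5,000 host fibroblasts per well | timing = ≥90 h infection period, 3 h prior cell attachment | read-out basis = percent inhibition of parasite-derived β-gal signal | detection = GalScreen β-gal luminescence, detergent lysis, 60 min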
Efflux pump mplx – inhibitors of Candida antifungal efflux pumps expressed in yeast. S. cerevisiae Candida pump triplex, Nile Red efflux. inhibition, % at 10 µM. 330,000 tested, 0.44% active. AID 485275;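 active means plate passing quality check with inhibition over a set limit, or well fluorescence over plate mean plus 4 SD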;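 further: Nile Red retained in pooled yeast measured as flow cytometry median fluorescence; 0% = buffer negative control and 100% = Enniatin B positive control; higher means more Nile Red kept so more efflux inhibition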
JMH597 growth rt – retest Vibrio harveyi JMH597 growth inhibition | shares compounds with AI-2 QS modul | OD600 absorbance, 9 h; lacks LuxN and CqsS sensors | growth inhibition, % at 7.5 µM | 750 tested, 1% active;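 active means every replicate shows growth inhibition above 50%; inconclusive means at least half, but not all, replicates pass that cutoff; inactive means fewer than half of replicates pass it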
BB721 const-QS lum – retest counter-screen: luminescence loss in constitutive-on quorum sensing strain BB721 | shares compounds with AI-2 QS modul | Vibrio harveyi BB721 luminescence, 9 h | inhibition, % at 7.5 µM | 750 tested, 95% active | AID 2727;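 active means inhibition above about 80% in every replicate, not just on average, limit read from the data; inconclusive means at least half of replicates past the limit, but not all; inactive means fewer than half of replicates past the limit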
BB721 growth rt – retest Vibrio harveyi BB721 growth inhibition; shares compounds with AI-2 QS modul; OD600 absorbance, 9 h; growth inhibition, % at 7.5 µM; 750 tested, 3% active;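 active means every replicate shows growth inhibition above 50%; inconclusive means at least half but not all replicates above 50% inhibition; inactive means under half of replicates above 50% inhibition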
JMH597 AI-2 mod – Vibrio harveyi AI-2 signaling luminescence modulation – JMH597 strain, confirmation; inhibition, % at 7.5 µM; 750 tested, 97% active; Vibrio harveyi JMH597 AI-2 quorum sensing luminescence, 9 h; luxN and CqsS knockout, AI-2 only; shares compounds with AI-2 QS modul;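 active means every replicate shows more than 75% inhibition of signal versus neutral control wells; inconclusive means half to three quarters of replicates exceed 75% inhibition; inactive means fewer than half of replicates exceed 75% inhibition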
* = called active by the depositor; ? = inconclusive; / = not tested or not shown.

SMILES | PolyA inh | HDAC3 inhib | AI-2 QS modul | T cruzi inh | Efflux pump mplx | JMH597 growth rt | BB721 const-QS lum | BB721 growth rt | JMH597 AI-2 mod
Clc1ccc(Cl)c(OCCCCN2CCNCC2)c1 | -4 | -8 | 13 | 60* | 0 | / | / | / | /
COc1ccc(-n2c(COc3ccccc3)n[nH]c2=S)cc1 | -12 | 10 | 54 | 0 | 1 | / | / | / | /
CCN(CC(=O)NC1CCS(=O)(=O)C1)c1ccc(S(=O)(=O)N(CC)CC)cc1[N+](=O)[O-] (configuration not stated) | / | 0 | / | / | 0 | / | / | / | /
O=C(c1cc2cc(F)ccc2[nH]1)N1CCN(C(=O)c2ccco2)CC1 | 1 | ? | -84* | 1 | 0 | -18 | 85* | 2 | 91*
O=C(COC(=O)c1ccncc1)Nc1cc(Cl)ccc1Cl | -6 | -1 | 20 | -11 | 0 | / | / | / | /
O=C(Nc1ccnn1C1CCN(C(=O)c2cccc(C(F)(F)F)c2)CC1)C1CC1 | 9 | 2 | 12 | -19 | 0 | / | / | / | /
Nc1cc(Oc2ccc(Cl)cc2Cl)nc(N)n1 | 3 | ? | -95* | 0 | 0 | 9 | 99* | -15 | 99*
C[C@H]1COC(=O)[C@@H](CC(=O)OC(C)(C)C)C/C=C\C[C@@H](CC(=O)N(CCO)Cc2ccccc2)C(=O)N1 | / | 3 | / | / | 0 | / | / | / | /
O=C1CN(C(=O)COC(=O)CCCOc2ccccc2)c2ccccc2N1 | 15 | -4 | -81* | -6 | 0 | -7 | 94* | -17 | 96*
O=C(OC(C(=O)NC1CCCCC1)c1ccccc1F)c1ccco1 (configuration not stated) | 4 | -3 | 10 | -2 | 0 | / | / | / | /
CCCCC[C@@H]1C=C(C(=O)O)[C@H](c2ccc3c(c2)OCO3)N1S(=O)(=O)c1ccc(C)cc1 | / | / | / | / | 0 | / | / | / | /
CN(C)c1nc(-c2ccccn2)nnc1-c1ccccc1 | -6 | -1 | 3 | 50 | 0 | / | / | / | /
c1ccc(SCc2cc(-c3ccccc3)no2)cc1 | -4 | -6 | -92* | -2 | 0 | 14 | 99* | -15 | 99*
CCN(CC)Cc1c(C(=O)N/N=C/c2cccs2)nnn1-c1nonc1N | -1 | 4 | 10 | 3 | 0 | / | / | / | /
Cc1ccc2nc(NC(=O)COC(=O)c3ccco3)sc2c1 | 17 | 3 | -92* | -6 | 0 | -19 | 98* | -40 | 99*
O=C(/C=C/c1ccccc1Cl)NCc1ccco1 | 15 | 3 | -83* | 4 | 0 | 5 | 93* | 18 | 94*
CCOc1ccc(C(=O)CCC(=O)N2CCN(S(=O)(=O)c3cccc(F)c3)CC2)cc1 | / | -9 | / | / | 0 | / | / | / | /
COc1cc2c(cc1OC)C(c1cccc([N+](=O)[O-])c1)N(C(=O)CCC(=O)O)CC2 (configuration not stated) | 3 | -3 | 18 | -9 | 0 | / | / | / | /
CCCCC(Br)C(=O)Nc1ccc(S(=O)(=O)Nc2cc(C)nc(C)n2)cc1 (configuration not stated) | 1 | 0 | -86* | -16 | 0 | -12 | 88* | 3 | 90*
CCc1nnc(NC(=O)CSc2ccc(-c3ccc(F)cc3)nn2)s1 | 1 | -12 | -93* | 3 | 0 | -23 | 90* | -10 | 93*
CN(Cc1ccc(Cl)cc1)C(=O)CCl | 0 | -4 | 2 | 7 | 0 | / | / | / | /
Cc1ccc(NC(=O)C(=O)c2ccc(C)cc2)cc1 | -8 | 1 | -93* | -16 | 0 | 3 | 97* | 19 | 97*
CC(=O)OC1c2ccccc2C(=O)N1Cc1ccccc1 (configuration not stated) | 6 | 5 | 23 | -4 | 0 | / | / | / | /
CSc1cccc(NC(=O)CN2C(=O)c3ccccc3S2(=O)=O)c1 | -6 | -9 | -86* | -13 | 0 | 27 | 94* | 5 | 96*

Source: PubChem BioAssay (several laboratories)
